Molecules are shown by their SMILES. Converted amounts (≈) assume the structure as drawn. Bounds are passed on as bounds.

Common to all, as to assay type: cell-based
For assay [1], the system named is HCT-116 colon carcinoma cells. The assay can be described thus: Antiproliferative assay. To be noted: Homo sapiens, HCT-116, 72 h, read-out: IC50 HCT-116. In a few lines:
(§1)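 Adherent lines were seeded at 500 (Capan-1), 1000 (LN-229, HCT-116) or 1500 (NCI-H460) cells/well and dosed after overnight incubation. Suspension lines were seeded at 2500 (HL-60, K-562, Z-138) or 5500 (DND-41) cells/well directly onto compound. Seven 5-fold concentrations ran from 100 to 0.006 μM for 72 h. Viability was read as MTS absorbance at 490 nm after 3 h, and IC50 was derived from OD values. Two independent experiments.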

Assay [2] relates to NCI-H460 non-small cell lung cancer cells. Description: Antiproliferative assay. To be noted: Homo sapiens, NCI-H460, 72 h, read-out: IC50 NCI-H460. In a few lines:
as §1

The test system of assay [3] is K-562 chronic myeloid leukemia cells. Description: Antiproliferative assay. To be noted: Homo sapiens, K562, 72 h, read-out: IC50 K-562. In a few lines: as §1
Assay [4] concerns Capan-1 pancreatic adenocarcinoma cells. The assay can be described thus: Antiproliferative assay. To be noted: Homo sapiens, CAPAN-1, 72 h, read-out: IC50 Capan-1. In a few lines: as §1
Assay [5] concerns HL-60 acute myeloid leukemia cells. Description: Antiproliferative assay. As to conditions: Homo sapiens, HL-60, 72 h, read-out: IC50 HL-60. A digest of the protocol: as §1
Assay [6] deals with LN-229 glioblastoma cells. Description: Antiproliferative assay. As to conditions: Homo sapiens, LN-229, 72 h, read-out: IC50 LN-229. In a few lines: as §1
Assay [7] has as its system Klebsiella pneumoniae (ATCC 27736). Description: Antibacterial MIC, macrodilution method, K. pneumoniae. To be noted: ATCC27736, read-out: MIC K. pneumoniae. A digest of the protocol: (§2)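 CLSI M07-A9 tube macrodilution. Strains were grown overnight on nutrient agar at 37 °C, and colonies were suspended in Mueller-Hinton broth. Inoculum was 1 × 10^6 per mL (5 × 10^5 per mL in test). DMSO stock was 5120 μg/mL. Final concentrations were 256 to […] in 2 mL. Tubes were incubated at 37 °C for 16–20 h. Controls were inoculum with and without 1% DMSO, and broth alone.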

Assay [8] has as its system Staphylococcus aureus (ATCC 25923). Description: Antibacterial MIC, macrodilution method, S. aureus. To be noted: ATCC25923, read-out: MIC S. aureus. A digest of the protocol: as §2
Assay [9] relates to Escherichia coli (ATCC 25922). The assay can be described thus: Antibacterial MIC, macrodilution method, E. coli. As to conditions: ATCC25922, read-out: MIC E. coli. In a few lines: as §2
The test system of assay [10] is Pseudomonas aeruginosa (ATCC 9027). The assay can be described thus: Antibacterial MIC, macrodilution method, P. aeruginosa. As to conditions: ATCC9027, read-out: MIC P. aeruginosa. A digest of the protocol: as §2

For the compound `Fc1cc(-c2nc3ccccc3[nH]2)ccc1OCCN1CCOCC1` [Compound 21, 4-(2-(4-(1H-Benzo[d]imidazol-2-yl)-2-fluorophenoxy)ethyl)morpholine], the IC50 in [1], in [2], in assay [3], in assay [4], in [5] and in assay [6] was greater than 100 µM each time.

On to `CC(C)(O/N=C(\C(=O)N[C@@H]1C(=O)N2C(C(=O)[O-])=C(C[n+]3ccccc3)CS[C@H]12)c1csc(N)n1)C(=O)O` [CAZ, ceftazidime, reference compound], for which the MIC is 256 µg/mL (≈ 468 µM) in [7], 64 µg/mL (≈ 117 µM) in assay [8], 0.5 µg/mL (≈ 0.915 µM) in assay [9] and 2 µg/mL (≈ 3.66 µM) in assay [10].

For the compound `Fc1ccc2nc(-c3ccc(OCc4cn(CCN5CCOCC5)nn4)cc3)[nH]c2c1` [Compound 30, 4-(2-(4-((4-(6-Fluoro-1H-benzo[d]imidazol-2-yl)phenoxy)methyl)-1H-1,2,3-triazol-1-yl)ethyl)morpholine], the IC50 in [1] was greater than 100 µM; in [2], 46.9 ± 4.4 µM; in [3] it was greater than 100 µM; in assay [4] it was 58.8 ± 1.9 µM; in assay [5], no less than 60.6 µM; in assay [6], greater than 100 µM. The MIC in assay [7], in assay [8], in assay [9] and in [10] was greater than 256 µg/mL in each case.

As to `CCN(CC)CCOc1ccc(-c2nc3ccccc3[nH]2)cc1` [Compound 12, 2-(4-(1H-Benzo[d]imidazol-2-yl)phenoxy)-N,N-diethylethan-1-amine], the IC50 is greater than 100 µM in assay [1]; 52.4 ± 1.3 µM in [2]; 38.2 ± 4.5 µM in assay [3]; 47.7 ± 3.2 µM in assay [4]; 46.4 ± 1.3 µM in [5]; no less than 65.1 µM in [6]. Also, the MIC in assay [7], in assay [8], in assay [9] and in assay [10] was greater than 256 µg/mL throughout.

Consider `O=C(O)c1cn(C2CC2)c2cc(N3CCNCC3)c(F)cc2c1=O` [CIP, ciprofloxacin, reference compound], for which the MIC is greater than 256 µg/mL in [7], 0.5 µg/mL (≈ 1.51 µM) in [8], less than 0.125 µg/mL in assay [9] and 0.5 µg/mL (≈ 1.51 µM) in assay [10].

Consider `COc1cc([C@@H]2c3cc4c(cc3[C@@H](O[C@@H]3O[C@@H]5CO[C@@H](C)O[C@H]5[C@H](O)[C@H]3O)[C@H]3COC(=O)[C@H]23)OCO4)cc(OC)c1O` [Etoposide, reference compound], for which the IC50 in assay [1] amounted to 3.7 ± 0.3 µM; in [2] it was 6.1 ± 1.1 µM; in assay [3], 4 ± 1.3 µM; in assay [4], 3.4 ± 0.9 µM; in assay [5], 0.8 ± 0.2 µM; in assay [6], 0.03 µM.

For the compound `CCN(CC)CCOc1ccc(-c2nc3ccc(F)cc3[nH]2)cc1` [Compound 18, N,N-Diethyl-2-(4-(6-fluoro-1H-benzo[d]imidazol-2-yl)phenoxy)ethan-1-amine], the IC50 in assay [1] was 61.1 ± 0.7 µM; in assay [2], 37.2 ± 4.3 µM; in assay [3], 27.6 ± 3.3 µM; in assay [4], 39.1 ± 2.1 µM; in [5], 51.9 ± 5.9 µM; in [6], 44.1 ± 5.3 µM.

With `O=C(COc1ccc(-c2nc3ccc(F)cc3[nH]2)cc1)N1CCOCC1` [Compound 20, 2-(4-(6-Fluoro-1H-benzo[d]imidazol-2-yl)phenoxy)-1-morpholinoethan-1-one], the IC50 in assay [1], in [2], in assay [3], in [4], in assay [5] and in [6] was greater than 100 µM each time.

Values taken from PMC12062833 (RSC Medicinal Chemistry, 2025).
